Screens (PubChem)
L major viab: inhibitors of Leishmania major promastigote growth | Leishmania major promastigotes, resazurin fluorescence viability | inhibition, % at 10 µM | actives 9% (n = 200,000) | AID 1063; in the data active = inhibition above about 50%;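 also: promastigotes grown with compound for 44 hours at 28 °C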
APP transl inh: APP translation inhibition | actives 0.82% (n = 190,000) | SH-SY5Y APP 5'UTR-luciferase reporter, luminescence | AID 1285 | inhibition, % at 2 µM;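 active = inhibition above a set limit, derived from the sample mean plus 3 SD, cut at about 45% in these data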
BaF3 parental: parental Ba/F3 viability inhibition as JAK2V617F counter-screen; inhibition, % at 5.6 µM; CellTiter-Glo ATP luminescence; actives 1.1% (n = 220,000);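 active = inhibition above a per-campaign cutoff, the mean inhibition of all tested compounds plus 3 SD, cut at about 27% in these data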;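 also: 0% = DMSO wells and 100% = JAK Inhibitor I control wells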
bCat nuc transl: alters nuclear translocation of beta-catenin in HeLa cells; immunofluorescence imaging; nuclear translocation activity, % at 5 µM; actives 0.3% (n = 190,000); AID 1665;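 active = nuclear translocation activity above 50% at 5 µM, with a well cell count of 50 or more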;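 also: per-cell ratio of nuclear to cytoplasmic median beta-catenin stain intensity; plate controls were DMSO negative control for no effect and GSK-3 inhibitor IX positive control for full effect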
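Technique: fluorescence imaging of beta-catenin antibody stain plus DAPI / Material: human HeLa cell line / Incubation: compound treatment 24 h, 37°C, 5% CO2 / Read-out basis: % activation of per-cell nuclear versus cytoplasmic median beta-catenin signal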
Ba/F3 V617F tox: loss of viability in JAK2V617F-driven Ba/F3 cells. Ba/F3 EpoR-JAK2V617F viability, ATP luminescence. inhibition, % at 5.6 µM. actives 1.1% (n = 220,000). AID 1446;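 active = inhibition above the campaign mean plus 3 SD over all tested compounds, cut at about 24% in these data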;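 also: cytokine-independent growth of Ba/F3 cells driven by EpoR plus mutant JAK2; 0% = DMSO-treated cells and 100% = JAK inhibitor I control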
MT stabilize HCS: microtubule stabilizers in HeLa cells; HeLa tubulin immunostaining HCS, 24 h; share of cells brighter than vehicle mean+2SD; % tubulin-high responders, % at 10 µM; actives 0.83% (n = 200,000);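 active = plate Z-score above 3 for both tubulin-high and condensed-nucleus cell shares, with cell loss under 80%, at 10 µM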;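 also: anti alpha tubulin signal scored within the nucleus-defined area of each cell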
Starred values were filed as active, the others as inactive. Most compounds without a hit are left out; they make up all but 9.6% or so of the library.

How did CCN1/C(=C/C=C/C=C/c2sc3ccccc3[n+]2CC)Sc2ccccc21 do in these assays?
L major viab: 100*; APP transl inh: 82*; BaF3 parental: 48*; Ba/F3 V617F tox: 51*; MT stabilize HCS: 95

What do the screens show for `CN(C)NC(=S)NC1CCS(=O)(=O)C1` (centres undefined)?
BaF3 parental: 0; bCat nuc transl: -1; Ba/F3 V617F tox: 0

Results for C=C(C)C1Cc2c(C)nn(-c3cc(C)c4ccccc4n3)c2C1 (centres undefined) ?
L major viab: -1; APP transl inh: -5; BaF3 parental: 2; Ba/F3 V617F tox: 2; MT stabilize HCS: 4

How did O=C(/C=C/c1ccccc1)Nc1ccc2c(c1)OCCO2 do in these assays?
L major viab: -1; APP transl inh: -152; BaF3 parental: 6; bCat nuc transl: 0; Ba/F3 V617F tox: -1; MT stabilize HCS: 2

Results for CCOc1ccccc1NC(=S)NCC1CCCO1 (centres undefined) ?
L major viab: 51*; APP transl inh: -2; BaF3 parental: 13; bCat nuc transl: 0; Ba/F3 V617F tox: 5; MT stabilize HCS: 1

Results for O=C(CSc1nc2ccccc2o1)N1N=C(c2cccs2)CC1c1ccc(F)cc1 (centres undefined) ?
L major viab: 97*; APP transl inh: 4; BaF3 parental: -1; bCat nuc transl: -2; Ba/F3 V617F tox: 1; MT stabilize HCS: 2

Results for C=CCc1cccc2cc(C(=O)NCc3ccc(C(=O)OCC)o3)c(=O)oc12 ?
L major viab: -4; APP transl inh: 6; BaF3 parental: 5; bCat nuc transl: -10; Ba/F3 V617F tox: -3; MT stabilize HCS: 2

How did NC(=O)c1cc([N+](=O)[O-])ccc1NCCN1C(=O)c2ccccc2C1=O do in these assays?
L major viab: -3; APP transl inh: 14; BaF3 parental: 3; bCat nuc transl: 0; Ba/F3 V617F tox: 1; MT stabilize HCS: 3

How did COC(=O)c1ccc(OCCN2CCCCCC2)cc1 do in these assays?
L major viab: 88*; APP transl inh: -12; BaF3 parental: 13; bCat nuc transl: -2; Ba/F3 V617F tox: 4; MT stabilize HCS: 1

What do the screens show for `Cc1c(Cl)cccc1-n1c(SCC(=O)NCc2ccccc2Cl)nnc1-c1ccncc1`?
L major viab: 100*; APP transl inh: -11; BaF3 parental: -1; bCat nuc transl: 1; Ba/F3 V617F tox: -6; MT stabilize HCS: 3

How did Oc1c(N=NC(=S)Nc2ccccc2F)c2ccccc2n1Cc1cccc(Cl)c1 do in these assays?
L major viab: 83*; APP transl inh: 12; BaF3 parental: 1; bCat nuc transl: 0; Ba/F3 V617F tox: 3; MT stabilize HCS: 3

How did O=C(C1CCCN(Cc2ccccc2F)C1)N1CCc2ccccc2C1 (centres undefined) do in these assays?
BaF3 parental: -2; bCat nuc transl: 0; Ba/F3 V617F tox: 2

What do the screens show for `Cc1cc(C(=O)CSc2nnc(NCc3ccccc3)s2)c(C)n1C`?
L major viab: 0; APP transl inh: 2; BaF3 parental: 0; bCat nuc transl: 111*; Ba/F3 V617F tox: -5; MT stabilize HCS: 46

How did CCCOc1cccc(-c2cc(C(=O)NNC(=S)NCC)c3ccccc3n2)c1 do in these assays?
L major viab: -1; APP transl inh: 53*; BaF3 parental: 3; bCat nuc transl: 0; Ba/F3 V617F tox: 2; MT stabilize HCS: 2

How did CCCCOc1ncnc2c1[nH]c1ccc(C)cc12 do in these assays?
BaF3 parental: 9; bCat nuc transl: 1; Ba/F3 V617F tox: 6

How did Cc1ccc(N(CC(=O)Nc2cccc(C)c2)S(=O)(=O)c2cccc3nonc23)cc1 do in these assays?
L major viab: 15; APP transl inh: -1; BaF3 parental: 0; bCat nuc transl: 2; Ba/F3 V617F tox: -1; MT stabilize HCS: 3

What do the screens show for `CN(C)S(=O)(=O)c1ccc(NC(=O)CN2CCc3ccccc32)cc1`?
BaF3 parental: -4; bCat nuc transl: 1; Ba/F3 V617F tox: -1

How did Cc1c(CCOC(=O)c2cc([N+](=O)[O-])cc([N+](=O)[O-])c2)sc[n+]1CC(=O)c1ccc(Br)cc1 do in these assays?
L major viab: 100*; APP transl inh: -14; BaF3 parental: 8; bCat nuc transl: 3; Ba/F3 V617F tox: 1; MT stabilize HCS: 4

Results for Cc1cc(C)cc(N=Cc2[nH]c3ccc(Br)c(Cl)c3c2O)c1 ?
L major viab: -1; APP transl inh: -9; BaF3 parental: 0; bCat nuc transl: -1; Ba/F3 V617F tox: -7; MT stabilize HCS: 31*

Results for C/C(=N\OC(=O)c1ccc(C)cc1)c1c(C)nc2cc(C)ccn12 ?
L major viab: -1; APP transl inh: 14; BaF3 parental: 11; bCat nuc transl: -2; Ba/F3 V617F tox: -1; MT stabilize HCS: 1

What do the screens show for `O=C(C1=C[C@H](c2csc3ccccc23)C[C@H](OCc2ccc(CO)cc2)O1)N1CCOCC1`?
L major viab: 5; APP transl inh: -11; BaF3 parental: -1; bCat nuc transl: -1; Ba/F3 V617F tox: -2; MT stabilize HCS: 3

What do the screens show for `O=C(O)C1CCCN1S(=O)(=O)c1ccc2ccccc2c1` (centres undefined)?
L major viab: -5; APP transl inh: 11; BaF3 parental: 7; bCat nuc transl: 0; Ba/F3 V617F tox: -2; MT stabilize HCS: 2

What do the screens show for `CCN(CC)S(=O)(=O)c1ccc(N2CCOCC2)c(NC(=O)C23CC4CC(CC(Cl)(C4)C2)C3)c1`?
L major viab: 56*; APP transl inh: -1; BaF3 parental: 6; Ba/F3 V617F tox: -1; MT stabilize HCS: 3

Results for N#CCC(=O)N1CCN(C=O)CC1 ?
L major viab: -6; APP transl inh: -16; BaF3 parental: 8; bCat nuc transl: -6; Ba/F3 V617F tox: -3; MT stabilize HCS: 2

How did O=C(Nc1nccs1)c1ccc(COc2ccccc2Br)o1 do in these assays?
L major viab: 19; APP transl inh: -26; BaF3 parental: 7; bCat nuc transl: 0; Ba/F3 V617F tox: 7; MT stabilize HCS: 4

How did CCCC(=O)c1c(NC(C)C)cc(C)oc1=O do in these assays?
L major viab: 11; APP transl inh: 21; BaF3 parental: 1; bCat nuc transl: -3; Ba/F3 V617F tox: -5; MT stabilize HCS: 3

What do the screens show for `Cc1cc(N2CCN(C)CC2)nc2ccc(NC(=S)N3CCC4(CC3)OCCO4)cc12`?
L major viab: 5; APP transl inh: 0; BaF3 parental: 8; bCat nuc transl: -2; Ba/F3 V617F tox: 1; MT stabilize HCS: 0

Results for Cc1ccc(N2C(=O)C3C(C2=O)C(C(=O)c2ccc(Cl)cc2)N2CCCC32)cc1 (centres undefined) ?
L major viab: 94*; APP transl inh: -13; BaF3 parental: 0; bCat nuc transl: -1; Ba/F3 V617F tox: -3; MT stabilize HCS: 1
